These results are taken from ChEMBL document CHEMBL1153806, “Preclinical efficacy of a carboxylesterase 2-activated prodrug of doxazolidine” (J Med Chem, 2009).

The subject of data set [1] is NCI-H1435. The data set can be described thus: Antitumor activity against human NCI-H1435 cells expressing CES2 gene xenografted in pentyl PABC-doxazolidine-pretreated athymic nude mouse assessed as inhibition of tumor growth at 3 to 4 mg/kg, iv administered on day 70 after tumor implantation. It is filed as functional, organism-based. In a few lines: (§1)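 Athymic nude females, 4–6 weeks old, given ~2 × 10⁶ H1435 cells s.c. in the left flank on day 0; 10 mice/group. I.v. tail-vein doses (Dox-equivalent mg/kg) in 5% DMSO/95% D5W on days 7, 14 and 21, with all groups retreated on days 56, 63 and 70; vehicle controls. Caliper volume π × short² × long/6. Cube roots analysed with day-7 size as baseline covariate, by period.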

Data set [2] deals with HepG2. The data set can be described thus: Antitumor activity against human HepG2 cells expressing CES2 gene xenografted in pentyl PABC-doxazolidine-treated NOD/SCID mouse assessed as slowing of large, rapidly growing tumor growth at 5 mg/kg, iv administered on day 52 after tumor implantation. Details: dose 5 mg/kg. It is filed as functional, organism-based. A digest of the protocol: (§2)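 NOD/SCID females, 4–6 weeks old, each given ~1.5 × 10⁷ N-Hep G2 cells s.c. in the left flank; 10 mice/group. Dosed i.v. by tail vein on days 7, 14 and 21, in mg/kg Dox-equivalent, from DMSO diluted into D5W (5% DMSO/95% D5W), 100 µL/mouse. Vehicle-only controls. The 3 mg/kg group was redosed at 5 mg/kg on days 45 and 52. Tumor volume (π × short diameter² × long diameter/6) measured weekly.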

Data set [3] has as its system Mus musculus. As to the kind of experiment: Toxicity in athymic nude mouse xenografted with human NCI-H1435 cells expressing CES2 gene assessed as occurrence of fatty liver administered with six iv injection of 3 mg/kg by hematoxylin/eosin staining-based microscopy. It is filed as organism-based. Details: dose 3 mg/kg, route intravenous. The note with it: in vivo. In a few lines: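 Hearts and livers taken from the H1435 nude-mouse study (six i.v. injections) after CO₂/cervical dislocation. Fixed in 10% formalin for 24 h, paraffin-embedded, and cut at 4 µm. Slides deparaffinized in xylene and ethanol, stained with Mayer's hematoxylin for 2 min, blued in 1% ammonium hydroxide, and counterstained with eosin for 30 s. Examined by light microscopy.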

Data set [4] relates to NCI-H1435. As to the kind of experiment: Antitumor activity against human NCI-H1435 cells expressing CES2 gene xenografted in pentyl PABC-doxazolidine-pretreated athymic nude mouse assessed as inhibition of tumor growth at 3 to 4 mg/kg, iv administered on day 56 after tumor implantation. It is filed as functional, organism-based. A digest of the protocol:
as §1

The test system of data set [5] is Mus musculus. The data set can be described thus: Toxicity in NOD/SCID mouse xenografted with human HepG2 cells expressing CES2 gene assessed as body weight change at 3 mg/kg, iv administered on day 7, 14 and 21 after tumor implantation. It is filed as organism-based. Details: dose 3 mg/kg, route intravenous. The note with it: in vivo. A digest of the protocol:
(§3)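 Same NOD/SCID N-Hep G2 flank xenograft model: i.v. tail-vein dosing on days 7, 14 and 21 in 5% DMSO/95% D5W, doses in Dox-equivalent mg/kg, 10 mice/group, vehicle controls. Body weight recorded weekly and followed over the first 5 weeks.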

In data set [6] the test system is Mus musculus. The data set can be described thus: Toxicity in NOD/SCID mouse xenografted with human HepG2 cells expressing CES2 gene assessed as survival at 4 mg/kg, iv administered on day 7, 14 and 21 after tumor implantation. It is filed as organism-based. Also noted: dose 4 mg/kg, route intravenous. Particulars: in vivo. In a few lines: (§4)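 Female NOD/SCID mice, 4–6 weeks old, 10 per group. About 1.5 × 10⁷ N-Hep G2 cells were injected s.c. into the left flank. Tail-vein i.v. dosing (mg/kg Dox-equivalent weight) was given on days 7, 14 and 21. Vehicle was 5% DMSO/95% D5W, and controls received vehicle only. Body weight was measured weekly over the first 5 weeks. Survival was followed to study end.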

Data set [7] is described as follows: Toxicity in pentyl PABC-doxazolidine-treated NOD/SCID mouse xenografted with human HepG2 cells expressing CES2 gene assessed as mortality rate at 5 mg/kg, iv administered on day 52 after tumor implantation. It is filed as organism-based. Also noted: dose 5 mg/kg, route intravenous. The note with it: in vivo, read-out: Activity. In a few lines:
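NOD/SCID females carried s.c. left-flank N-Hep G2 xenografts (about 1.5 × 10⁷ cells). They first received i.v. 3 mg/kg Dox-equivalent on days 7, 14 and 21. The same group was then redosed i.v. at 5 mg/kg on days 45 and 52 in 5% DMSO/95% D5W. There were 10 mice per group. Deaths were counted to the end of the study.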

Data set [8] concerns Mus musculus. The data set can be described thus: Toxicity in athymic nude mouse xenografted with human NCI-H1435 cells expressing CES2 gene assessed as inflammatory cell infiltration in ileum administered with six iv injection of 3 to 4 mg/kg by hematoxylin/eosin staining-based microscopy. It is filed as organism-based. Details: dose 3-4 mg/kg, route intravenous. The note with it: in vivo. In a few lines: (§5)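 Kidney and ileum taken from the H1435 nude-mouse study (six i.v. injections). Formalin-fixed for 24 h, paraffin-embedded, and cut into 4 µm sections. Sections deparaffinized in xylene, rehydrated through an ethanol series, stained in Harris hematoxylin for 50 s with eosin, then dehydrated and mounted. Morphology assessed by microscopy.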

Data set [9] relates to HepG2. The data set can be described thus: Antitumor activity against human HepG2 cells expressing CES2 gene xenografted in NOD/SCID mouse assessed as inhibition of tumor growth at 3 mg/kg, iv administered on day 7, 14 and 21 after tumor implantation. It is filed as functional, organism-based. Also noted: dose 3 mg/kg. In a few lines: as §2
The test system of data set [10] is NCI-H1435. As to the kind of experiment: Antitumor activity against human NCI-H1435 cells expressing CES2 gene xenografted in athymic nude mouse assessed as inhibition of tumor growth at 3 mg/kg, iv administered on day 7, 14 and 21 after tumor implantation. It is filed as functional, organism-based. Details: dose 3 mg/kg. A digest of the protocol: as §1
In data set [11] the test system is Mus musculus. The data set can be described thus: Toxicity in athymic nude mouse xenografted with human NCI-H1435 cells expressing CES2 gene assessed as occurrence of diarrhea at 3 to 4 mg/kg, iv administered on day 7, 14 and 21 after tumor implantation. It is filed as organism-based. Also noted: dose 3-4 mg/kg, route intravenous. The note with it: in vivo.
In data set [12] the test system is HepG2. As to the kind of experiment: Cytotoxicity against human HepG2 cells expressing CES2 gene expressing CES2 gene after 5 to 6 days by MTT assay. It is filed as functional.
Data set [13] concerns NCI-H460. The data set can be described thus: Cytotoxicity against human H460 cells expressing CES2 gene.
Data set [14] concerns Mus musculus. As to the kind of experiment: Toxicity in NOD/SCID mouse xenografted with human HepG2 cells expressing CES2 gene assessed as occurrence of diarrhea at 3 mg/kg, iv administered on day 7, 14 and 21 after tumor implantation. It is filed as organism-based. Details: dose 3 mg/kg, route intravenous. The note with it: in vivo.
Data set [15] relates to HepG2. The data set can be described thus: Antitumor activity against human HepG2 cells expressing CES2 gene xenografted in pentyl PABC-doxazolidine-pretreated NOD/SCID mouse assessed as slowing of large, rapidly growing tumor growth at 5 mg/kg, iv administered on day 45 after tumor implantation. It is filed as functional, organism-based. Details: dose 5 mg/kg. In a few lines:
as §2

The subject of data set [16] is Mus musculus. The data set can be described thus: Toxicity in NOD/SCID mouse xenografted with human HepG2 cells expressing CES2 gene assessed as survival at 5 mg/kg, iv administered on day 7, 14 and 21 after tumor implantation. It is filed as organism-based. Also noted: dose 5 mg/kg, route intravenous. Particulars: in vivo. In a few lines:
as §4

Data set [17] relates to Mus musculus. The data set can be described thus: Toxicity in athymic nude mouse xenografted with human NCI-H1435 cells expressing CES2 gene assessed as vacuolar degeneration of kidney tissue administered with six iv injection of 3 to 4 mg/kg by hematoxylin/eosin staining-based microscopy. It is filed as organism-based. Also noted: dose 3-4 mg/kg, route intravenous. Particulars: in vivo. In a few lines:
as §5

In data set [18] the test system is HepG2. As to the kind of experiment: Antitumor activity against human HepG2 cells expressing CES2 gene xenografted in NOD/SCID mouse assessed as inhibition of tumor growth at 4 to 5 mg/kg, iv administered on day 7, 14 and 21 after tumor implantation. It is filed as functional, organism-based. A digest of the protocol:
as §2

For data set [19], the system named is Mus musculus. The data set can be described thus: Toxicity in NOD/SCID mouse xenografted with human HepG2 cells expressing CES2 gene assessed as body weight loss at 5 mg/kg, iv administered on day 7, 14 and 21 after tumor implantation measured after 5 weeks. It is filed as organism-based. Also noted: dose 5 mg/kg, route intravenous. Particulars: in vivo, 840 h. In a few lines: as §3

Molecules are shown by their SMILES. Active and inactive are the calls of the source. The calls are words filed in the database; no cut-off is given here.

For `CCCCCOC(=O)Nc1ccc(COC(=O)N2CO[C@@H]3[C@H](C)O[C@@H](O[C@H]4C[C@](O)(C(=O)CO)Cc5c(O)c6c(c(O)c54)C(=O)c4c(OC)cccc4C6=O)C[C@@H]32)cc1`, the inhibition entry in data set [1], in [4], in data set [10] and in data set [18] was “Active” each time. Further, the result in [2] and in [15] was Active. Besides, the Activity result in data set [3], in data set [5], in data set [6], in [8], in [11] and in data set [14] was “Non-toxic” in each case. Further, the Activity entry in [16] is listed as “Non-toxic”; in [17], “Non-toxic”; in data set [19], 10%. Moreover, the mortality in data set [7] was 60%. Also, the inhibition entry in [9] was “inactive”. Besides, the logIC50 in [12] was -6.9. Further, in data set [13], the GI50 was 447 nM.
